ANO1 activ – activators or potentiators of mouse TMEM16A chloride channel; Q8BHY3; HEK293 TMEM16A/YFP-H148Q/I152L, iodide quench fluorescence; hits give low values; B-score at 10 µM; actives 0.3% (n = 340,000); AID 623877;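 active means fluorescence-ratio B-score plate-corrected deviation score at least 3 library SD below zero, with starting fluorescence score within 5 deviations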;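 further: channel opened by trigger with iodide after compound preincubation; score built on the fluorescence ratio of max minus min over baseline; more negative score means more quench and so TMEM16A activation or potentiation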
TMEM16A inh – mouse TMEM16A channel inhibition, primary screen. Q8BHY3. HEK293 TMEM16A/YFP iodide influx fluorescence, ionomycin. normalized B-score (activity score, 25-100; higher = stronger inhibition) at 10 µM. actives 1.2% (n = 310,000). AID 588511;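 active means ratio plate-corrected score three or more library SD toward inhibition, starting fluorescence score within five deviations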;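 further: score derived from kinetic fluorescence span divided by baseline fluorescence per well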
CHOP UPR activ – apoptotic UPR (CHOP) activation | CHO-CHOP luciferase reporter, luminescence; percent of tunicamycin response over DMSO baseline | activation, % at 10 µM | actives 0.34% (n = 330,000);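 active means at 10 µM dose, activation of 40% or more, normalized to positive control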;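 further: 100% = tunicamycin at 10 µg/mL and 0% = DMSO alone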
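Dosing – one dose, 10 µM in 0.5% DMSO · System – CHO-CHOP cells, stable luciferase reporter of PERK-eIF2a-CHOP signalling · Input – 500 cells/well · Control set – tunicamycin 10 µg/mL final as positive, DMSO-only wells as negative · Timing – 6 h compound treatment, 37 °C · Measure – % activation vs tunicamycin · Technique – luminescence read with Steady-Glo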
Hep lipid drop – hepatic lipid droplet formation modulation; AML12 mouse hepatocytes, oleate lipid droplets, BODIPY imaging; inhibition, % at 6.5 µM; actives 0.4% (n = 240,000); AID 1656;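 active means lipid droplet intensity inhibited by at least 50%, with more than 500 cells counted; inconclusive means wells with under 300 cells, treated as cytotoxic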
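material = mouse AML12 hepatocyte cell line, fixed after treatment | also added = 100 µM oleic acid challenge | doses = compound at 6.5 µM only | schedule = overnight exposure | technique = Image-based BODIPY and DAPI two-channel analysis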
UPR XBP1 act – activators of adaptive arm of unfolded protein response (XBP1) | CHO-XBP1 luciferase reporter, IRE1-XBP1 UPR activation, luminescence; percent of tunicamycin response, DMSO as zero | activation, % at 20 µM | actives 0.33% (n = 330,000);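 active means versus positive control, 20 µM dose yields 30% or more activation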;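 further: 100% = tunicamycin at 10 µg/mL and 0% = DMSO only wells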
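Assay system: IRE1-XBP1 luciferase reporter CHO line. Input: 1000 cells/well. Buffer or medium: F12 with 10% serum. Doses: 20 µM, 1% DMSO. Times: overnight seeding at 37 °C, 6 h compound treatment at 37 °C. Technique: Steady-Glo luciferase glow luminescence, 10 min after reagent addition.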
CHOP inhibitor – blocks CHOP induction under ER stress; actives 3.8% (n = 220,000); inhibition, % at 10 µM; CHO-K1 CHOP-promoter luciferase, tunicamycin-induced, 15-18 h;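 active means compounds that reduced the stress-induced luciferase reporter signal by more than about 70% of percent inhibition, limit read from the data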;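 further: 0% = tunicamycin plus vehicle and 100% = wells without tunicamycin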
UPR XBP1 confirm – confirmation of adaptive unfolded protein response (XBP1) activators | shares compounds with UPR XBP1 act | CHO-XBP1 IRE1-XBP1 luciferase reporter, luminescence | activation, % at 20 µM | actives 63% (n = 1,000);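 active means reporter signal at least 30% of the positive control's activation in two or more of four replicate wells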;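 further: plate controls were DMSO negative control for no effect and tunicamycin 10 µg/mL positive control for full effect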
Active calls of the source: *; i = inactive; ? = inconclusive; . = no result shown. Sampled rows, rich in hits. Any-hit rate of the full collection: about 4.2%.

SMILES	ANO1 activ	TMEM16A inh	CHOP UPR activ	Hep lipid drop	UPR XBP1 act	CHOP inhibitor	UPR XBP1 confirm
COc1ccccc1OCC(=O)Sc1ccc(C)cc1	i	i	7	.	34*	75*	19
Oc1ccc2ccccc2c1C=Nc1ccccc1-c1nc2ccccc2[nH]1	i	i	26	10	37*	73*	5
CCN(CC)c1ccc(NC(=O)CCCOc2cccc(C)c2)cc1	i	.	-2	11	1	-5	.
COC(=O)c1c(NC(=O)c2nc3ccccc3s2)sc2c1CC(C)(C)NC2(C)C	i	i	26	26	41*	67	48*
O=C(N=Nc1c(O)n(C2OC(=O)c3ccccc32)c2ccccc12)c1ccc(O)cc1 (stereo not given)	i	i	2	.	105*	78*	11
Cc1ccc(NC(=O)CN(C)S(=O)(=O)c2cccs2)cc1C	i	i	0	-3	-1	21	.
CCOc1ccc(NC(=S)NC(=O)/C=C/c2ccc(C)cc2)c([N+](=O)[O-])c1	i	i	34	.	213*	63	144*
Cc1cc(C)c2sc(N(CCCN(C)C)C(=O)c3ccc(S(=O)(=O)N4CCCc5ccccc54)cc3)nc2c1	i	i	8	.	31*	.	54*
O=Cc1cc(OCc2ccccc2)ccc1[B-](F)(F)F	i	.	.	.	.	.	.
COc1ccc(NC(=O)C2CCCN(S(=O)(=O)c3cccc4cccnc34)C2)c(OC)c1 (stereo not given)	i	i	-1	.	2	5	.
COc1ccc2nc(C)cc(SCC(=O)N/N=C/c3cccc4ccccc34)c2c1	i	i	27	13	80*	39	126*
CN1C(=O)C(CC(=O)Nc2ccc(F)cc2)N(Cc2ccco2)C1=S (stereo not given)	i	i	-3	-12	-1	16	.
COc1cccc(CCc2nnc(CCC(=O)NCCC3CCCCO3)o2)c1 (stereo not given)	i	i	1	-10	-2	.	.
CCC(=O)Nc1ccc(NC(=O)CSc2nc3cc4c(cc3cc2C)CCC4)cc1	i	i	1	.	50*	94*	40*
Cc1ccccc1OCC(=O)Nc1nnc(-c2ccco2)s1	i	i	1	-1	0	4	.
COc1ccc(-c2nc3scc(-c4ccc(OC)c(OC)c4)c3c(=O)o2)cc1	i	i	12	.	41*	92*	47*
O=C(Nc1ccc2c(c1)OCO2)c1cc(-c2ccc(O)cc2)on1	i	i	5	-9	36*	.	10
CC(C)(CO)NS(=O)(=O)c1ccc2c(c1)Cc1cc(S(=O)(=O)NC(C)(C)CO)ccc1-2	i	i	0	2	-1	.	.
Cc1cc(N2C(=O)C(=O)/C(=C(/O)c3ccc(F)cc3)C2c2ccc(Cl)cc2)no1 (stereo not given)	i	i	-1	3	33*	55	2
O=C(N/N=C/c1ccccc1Cl)c1[nH]c2ccc(Br)cc2c1-c1ccccc1	i	i	0	?	50*	-8	59*
CC(N)C(=O)NC(C(=O)N1CCCC1C(=O)NC(c1ccccc1)c1ccccc1)C(C)C (stereo not given)	i	.	-2	.	0	.	.
CCC(CC)NC(=O)CO/N=C/c1ccc(Cl)cc1Cl	i	i	0	1	1	35	.
CCOc1ccccc1NC(=O)Cn1c(=O)n(-c2ccccc2)c(=O)c2oc3ccccc3c21	i	i	2	-8	65*	63	94*
